Active and inactive are the calls of the source.
Key:
[1] = molecular target: Sigma non-opioid intracellular receptor 1 (Cavia porcellus, UniProt Q60492); type: cell membranes;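 further: radioligand displacement of [3H]-(+)-pentazocine from guinea pig brain cortex membranes, 120 min incubation, bound radioactivity read by scintillation counting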
Mu-type opioid receptor = Mu-type opioid receptor (Homo sapiens, UniProt P35372); assay: Displacement of [3H]DAMGO from human MOR expressed in CHO-K1 cells membranes after 60 mins by micro beta scintillation counting method; type: cell membranes
Mu-type opioid receptor, sequence (P35372 whole entry): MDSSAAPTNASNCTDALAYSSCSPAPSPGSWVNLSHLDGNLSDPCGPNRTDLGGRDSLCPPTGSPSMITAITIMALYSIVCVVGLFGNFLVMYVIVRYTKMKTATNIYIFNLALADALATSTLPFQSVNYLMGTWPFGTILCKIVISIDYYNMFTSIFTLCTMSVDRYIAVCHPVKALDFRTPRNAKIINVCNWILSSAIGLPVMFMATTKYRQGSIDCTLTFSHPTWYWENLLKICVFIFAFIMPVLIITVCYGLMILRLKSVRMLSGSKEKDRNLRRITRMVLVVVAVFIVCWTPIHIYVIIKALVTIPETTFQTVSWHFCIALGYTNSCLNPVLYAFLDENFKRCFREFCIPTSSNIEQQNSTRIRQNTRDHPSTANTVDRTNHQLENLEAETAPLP
In short: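 Human MOR in CHO-K1 membranes (20 µg) with 1 nM [3H]DAMGO in 50 mM Tris-HCl, 5 mM MgCl2, pH 7.4, 27 °C for 60 min. Test compound at five concentrations; 10 µM naloxone defines nonspecific binding. Filtered, washed thrice with ice-cold 10 mM Tris-HCl, counted by liquid scintillation.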

[2] = molecular target: Sodium-dependent noradrenaline transporter (Homo sapiens) (UniProt P23975); assay: Displacement of [3H]nisoxetine from recombinant human norepinephrine transporter at 1 uM after 60 mins by scintillation counting method relative to control
Sodium-dependent noradrenaline transporter (Homo sapiens), sequence (P23975 whole entry): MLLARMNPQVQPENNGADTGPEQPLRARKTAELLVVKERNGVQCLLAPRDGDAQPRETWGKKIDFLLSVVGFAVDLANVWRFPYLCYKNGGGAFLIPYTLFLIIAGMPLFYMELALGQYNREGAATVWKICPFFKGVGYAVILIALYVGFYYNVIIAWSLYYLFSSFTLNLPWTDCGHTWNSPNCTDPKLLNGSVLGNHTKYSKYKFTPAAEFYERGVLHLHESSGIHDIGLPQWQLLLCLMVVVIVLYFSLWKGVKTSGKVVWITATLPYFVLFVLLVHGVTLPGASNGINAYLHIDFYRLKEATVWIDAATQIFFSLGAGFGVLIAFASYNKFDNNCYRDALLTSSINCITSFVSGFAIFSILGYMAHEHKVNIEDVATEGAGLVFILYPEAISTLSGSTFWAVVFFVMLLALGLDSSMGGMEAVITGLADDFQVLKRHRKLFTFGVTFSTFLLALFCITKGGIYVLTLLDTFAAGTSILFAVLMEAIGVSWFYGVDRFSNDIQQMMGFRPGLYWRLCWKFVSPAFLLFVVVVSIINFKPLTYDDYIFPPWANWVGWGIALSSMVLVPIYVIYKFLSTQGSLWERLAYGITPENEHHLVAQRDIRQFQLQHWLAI
In short: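 Human NET-enriched membranes (1 μg), 5 nM [3H]nisoxetine in 50 mM Tris-HCl, 120 mM NaCl, 5 mM KCl, pH 7.4, 1% DMSO final; 60 min at 4 °C; 10 μM desipramine for nonspecific binding. Single 1 μM compound; filtration, displacement of radioligand.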

CYP2D6 = CYP2D6 (Homo sapiens, UniProt P10635); assay: Inhibition of recombinant human CYP2D6 at 1 uM by fluorescence probe substrate-based flurometric analysis; type: ADME
CYP2D6, sequence (P10635 whole entry): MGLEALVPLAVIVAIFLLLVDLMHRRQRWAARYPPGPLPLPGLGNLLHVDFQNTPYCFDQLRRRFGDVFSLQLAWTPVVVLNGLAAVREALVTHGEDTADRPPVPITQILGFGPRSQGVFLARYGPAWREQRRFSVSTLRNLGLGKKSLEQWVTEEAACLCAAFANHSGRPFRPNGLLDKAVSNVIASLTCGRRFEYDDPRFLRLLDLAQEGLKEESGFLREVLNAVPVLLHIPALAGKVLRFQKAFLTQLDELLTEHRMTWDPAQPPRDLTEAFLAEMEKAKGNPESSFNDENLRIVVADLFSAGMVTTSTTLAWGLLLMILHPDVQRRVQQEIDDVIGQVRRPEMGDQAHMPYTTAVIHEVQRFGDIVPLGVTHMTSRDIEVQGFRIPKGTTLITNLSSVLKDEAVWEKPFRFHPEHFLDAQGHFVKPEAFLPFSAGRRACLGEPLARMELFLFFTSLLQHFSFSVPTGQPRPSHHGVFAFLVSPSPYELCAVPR

Mus musculus [3] = assay: Antiallodynic activity in CD-1 mouse model of capsaicin-induced mechanical allodynia assessed as increase in paw withdrawal threshold at 8 mg/kg, sc administered 30 mins before capsaicin addition and measured after 15 mins by von-Frey test; type: functional, organism-based
In short: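 Female CD-1 mice given compound or HPMC vehicle sc 30 min before intraplantar capsaicin (1 µg in 20 µL, 1% DMSO). 15 min later, electronic von Frey punctate stimulus (0.5 g) at least 5 mm from injection site; paw withdrawal latency, three trials 30 s apart, 50 s cutoff. % antiallodynic effect = [(LTD−LTS)/(CT−LTS)]×100; 6-8 mice per group, ANOVA with Bonferroni.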

Mus musculus [4] = assay: Antiallodynic activity in CD-1 mouse model of capsaicin-induced mechanical allodynia assessed as increase in paw withdrawal threshold at 16 mg/kg, sc administered 30 mins before capsaicin addition and measured after 15 mins in presence of sigma1 receptor agonist PRE-084 by von-Frey test; type: functional, organism-based
In short: (§1)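 Female CD-1 mice pretreated sc with σ1 agonist PRE-084 (32 mg/kg) 5 min before sc test compound; 30 min later capsaicin 1 µg intraplantar. After 15 min, 0.5 g electronic von Frey stimulus on secondary hyperalgesia area; withdrawal latency averaged over three trials, 50 s cutoff. Effect as % antiallodynia versus HPMC-treated; 6-8 animals, one-way ANOVA plus Bonferroni.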

Mus musculus [5] = assay: Antiallodynic activity in CD-1 mouse model of capsaicin-induced mechanical allodynia assessed as increase in paw withdrawal threshold at 32 mg/kg, sc administered 30 mins before capsaicin addition and measured after 15 mins in presence of sigma1 receptor agonist PRE-084 by von-Frey test; type: functional, organism-based
In short: as §1

[6] = molecular target: Sodium-dependent dopamine transporter (Homo sapiens) (UniProt Q01959); assay: Displacement of [3H]GBR12935 from human DAT at 1 uM after 120 mins by scintillation counting method relative to control
Sodium-dependent dopamine transporter (Homo sapiens), sequence (Q01959 whole entry): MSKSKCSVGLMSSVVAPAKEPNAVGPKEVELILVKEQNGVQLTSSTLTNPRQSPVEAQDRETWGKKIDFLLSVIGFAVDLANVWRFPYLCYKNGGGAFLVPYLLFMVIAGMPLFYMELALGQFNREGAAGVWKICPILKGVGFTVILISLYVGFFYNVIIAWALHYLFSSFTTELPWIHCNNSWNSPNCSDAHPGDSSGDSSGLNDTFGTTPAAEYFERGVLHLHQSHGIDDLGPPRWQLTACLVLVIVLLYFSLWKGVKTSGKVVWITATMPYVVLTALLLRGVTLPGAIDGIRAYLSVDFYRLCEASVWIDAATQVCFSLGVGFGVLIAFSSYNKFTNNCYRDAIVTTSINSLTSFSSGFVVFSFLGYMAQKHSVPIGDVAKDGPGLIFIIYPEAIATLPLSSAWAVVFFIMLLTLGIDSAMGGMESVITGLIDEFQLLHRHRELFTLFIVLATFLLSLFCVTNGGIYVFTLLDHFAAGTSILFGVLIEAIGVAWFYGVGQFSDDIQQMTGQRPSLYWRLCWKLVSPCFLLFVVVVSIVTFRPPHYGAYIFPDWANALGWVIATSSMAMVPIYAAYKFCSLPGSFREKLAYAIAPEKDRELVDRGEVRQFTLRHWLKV
In short: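 DAT-enriched human membranes (5 µg), 2 nM [3H]GBR12935 in 50 mM Tris-HCl/100 mM NaCl pH 7.4, 0.1% DMSO, 120 min at 4 °C; 10 µM GBR12909 for nonspecific binding. Compound at 1 µM; displacement measured after filtration.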

Sigma non-opioid intracellular receptor 1, sequence (Q60492 whole entry): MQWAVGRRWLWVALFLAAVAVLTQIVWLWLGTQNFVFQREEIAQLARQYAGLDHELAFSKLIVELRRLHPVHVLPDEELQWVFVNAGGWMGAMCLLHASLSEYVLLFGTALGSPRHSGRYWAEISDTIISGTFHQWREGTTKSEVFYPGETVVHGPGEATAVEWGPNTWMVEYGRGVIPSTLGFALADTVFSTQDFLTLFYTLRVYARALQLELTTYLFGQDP

Ki [1]: 6.6 nM
Ki (Mu-type opioid receptor): > 1000 nM
inhibition [2]: < 50%
inhibition at 1 µM (CYP2D6): 55%
inhibition [6]: < 50%
SMILES: COc1ccc2c(c1)CCN(CCC(F)Cc1ccccc1)CC2 (stereo not drawn)
Activity (Mus musculus [3]): Active
Activity (Mus musculus [4]): inactive
Activity (Mus musculus [5]): Active

— ChEMBL document CHEMBL4393719, “Tetrahydro-3-benzazepines with fluorinated side chains as NMDA and σ1 receptor antagonists: Synthesis, receptor affinity, selectivity and antiallodynic activity” (Eur J Med Chem, 2019)
